Screening data: PubChem, several laboratories
SKN-1 inh: suppressors of acrylamide-induced Pgst-4::GFP reporter in worms, primary screen, SKN-1 inhibitor project, whole organism, uHTS, GFP/RFP fluorescence ratio, strain VP596. C. elegans VP596 Pgst-4::GFP/RFP ratio, 24 h. inhibition, % at 21.8 µM. 0.49% of 360,000 active. AID 624304, 2012;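 active means interference check ratio from 0.5 to 1.5 plus GFP to RFP signal ratio inhibition reaching or exceeding a fixed threshold, cut at about 30% in these data, passing the limit was not always enough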
DDE Tn6 FP inh: inhibitors of Tn6 peptide binding to fibrin DD(E), primary screen, biochemical, fluorescence polarization, human fibrin, Tn6 probe; inhibition, % at 8.3 µM; 0.21% of 370,000 active; Fibrin DD(E) TRITC-Tn6 fluorescence polarization displacement;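 active means inhibition above a per-campaign cutoff: mean of compounds within control limits plus 3 SD, cut at about 15% in these data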;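 further: 0% = median of all compound wells on the plate and 100% = blocking peptide control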
Target sequence (P02675 whole entry, looked up): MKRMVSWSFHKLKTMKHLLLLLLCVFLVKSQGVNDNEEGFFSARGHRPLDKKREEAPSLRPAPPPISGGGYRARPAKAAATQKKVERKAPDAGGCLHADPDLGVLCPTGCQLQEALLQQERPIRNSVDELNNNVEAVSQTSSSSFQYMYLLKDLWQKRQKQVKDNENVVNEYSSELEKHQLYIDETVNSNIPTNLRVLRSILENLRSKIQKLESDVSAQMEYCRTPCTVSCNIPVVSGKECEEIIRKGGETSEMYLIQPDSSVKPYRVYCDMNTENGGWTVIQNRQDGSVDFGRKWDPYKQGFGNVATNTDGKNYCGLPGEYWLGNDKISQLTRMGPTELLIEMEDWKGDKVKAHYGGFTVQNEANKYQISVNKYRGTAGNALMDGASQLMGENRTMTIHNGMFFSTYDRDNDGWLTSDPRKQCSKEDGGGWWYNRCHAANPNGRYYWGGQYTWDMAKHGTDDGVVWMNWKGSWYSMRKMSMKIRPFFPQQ
DDE Tn7 FP inh: inhibitors of Tn7 peptide binding to fibrin DD(E), primary screen, biochemical, fluorescence polarization, human fibrin, Tn7 probe; inhibition, % at 8.3 µM; FP displacement of FITC-Tn7 peptide from fibrin DD(E); 0% = median of compound wells per plate; AID 720508, 2013; Fibrinogen beta chain (Homo sapiens), P02675; 0.13% of 370,000 active;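 active means inhibition above the mean of compounds falling within the control limits plus 3 SD of them, cut at about 14% in these data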;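 further: 0% = plate median of compound wells and 100% = 10 µM Aha-Tn7 peptide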
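Assay system: human fibrin DD(E) protein / Input: 2 µM fibrin DD(E) / Benchmarks: high control of 10 µM Aha-Tn7 peptide / Measured by: fluorescence polarization of the labelled Tn7 tracer / Medium: Tris buffer with calcium and detergent, pH 7.8 / Timing: 10 min compound pre-incubation, 3 h probe incubation at room temperature / Repeats: one replicate per compound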
MT1-MMP act inh: blockers of MT1-MMP proenzyme processing, primary screen, HT1080 RFP-PRO-GFP cells, GFP/RFP fluorescence | Matrix metalloproteinase-14 (Homo sapiens), P50281 | GFP/RFP ratio fluorescence, overnight; percent of plate control window, DMSO zero | GFP/RFP ratio change, % at 20 µM | 0.061% of 360,000 active;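 active means GFP/RFP ratio change of at least 30% with cell ATP level not reduced by more than half and red fluorescence within 50% of control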
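Assay system: RFP-PRO-GFP reporter HT1080 cells; read-out basis: GFP/RFP fluorescence ratio; benchmarks: DMSO wells and RFP-L50D-GFP cells; doses: 20 µM single dose, 1% DMSO; schedule: overnight cell settling, then overnight compound exposure, 37 °C, 5% CO2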
Tn6 DDE ctr: DD(E)-Tn6 binding inhibition, counter-screen. shares compounds with DDE Tn6 FP inh. Fibrin DD(E), TRITC-Tn6 fluorescence polarization displacement; 0% = median of compound wells, not DMSO. inhibition, % at 8.3 µM. 2% of 680 active;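 active means inhibition above the mean of test compounds lying between the control limits plus 3 SD of those, cut at about 14% in these data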;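 further: 0% = median of compound wells and 100% = wells with Aha-Tn7 blocking peptide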
Tn6 DDE conf: inhibitors of Tn6 peptide binding to fibrin DD(E), confirmation, biochemical, fluorescence polarization, human fibrin, Tn6 probe. shares compounds with DDE Tn6 FP inh. 10% of 680 active. FP displacement of TRITC-Tn6 peptide from DD(E); 0% = per-plate median of test wells. inhibition, % at 8.3 µM;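 active means inhibition above the mean of compounds lying within the control limits plus 3 SD, cut at about 16% in these data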;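 further: 100% = high control wells holding a competing inhibitor peptide at 10 µM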
* marks the source's active call; other numbers are inactive results; · = no result shown. A selection: hits, their analogues and other compounds. The true share with any hit is near 0.84%.

SMILES | SKN-1 inh | DDE Tn6 FP inh | DDE Tn7 FP inh | MT1-MMP act inh | Tn6 DDE ctr | Tn6 DDE conf
Cc1[nH]c2c(ccc3cccnc32)c1C | 16 | 8 | 3 | · | · | ·
COCCN(CC1CCCN(C2Cc3ccccc3C2)C1)C(=O)c1ccc(C(C)=O)cc1 (stereo not given) | -1 | 16* | 5 | -1 | -2 | -3
CCOC(=O)[C@H]1[C@H]2COc3ccc(C)cc3[C@@H]2N2C(=O)CN(Cc3ccc(Cl)cc3)C(=O)[C@@]12C | -4 | -4 | 2 | -1 | · | ·
CC[C@@]1(O)C(=O)OCc2c1cc1n(c2=O)Cc2cc3c(N)cccc3nc2-1 | 3 | -8 | -1 | -4 | · | ·
CC(CN1C(C)CCCC1C)OC(=O)c1ccc(Cl)cc1Cl (stereo not given) | 9 | -4 | 2 | 2 | · | ·
CC1C(=O)N(Cc2cn(Cc3ccco3)nn2)CCS(=O)(=O)N1Cc1ccc(-c2ccc(Cl)cc2)cc1 (stereo not given) | 12 | -5 | -7 | -3 | · | ·
COCCn1c(COc2cccc(OC)c2)nnc1SCC(=O)NC1CCCC1 | -1 | -8 | 11 | -2 | · | ·
O=C(NCc1cccnc1)c1ccc(-c2ccc(F)c(F)c2)c2ccoc12 | 28 | -6 | -5 | 5 | · | ·
O=C(COc1ccccc1)Nc1cccc(-c2nc3cc4ccccc4cc3[nH]2)c1 | 2 | 87* | 3 | 6 | 7 | 25*
c1ccc(Nc2nc(-c3cccnc3)cs2)nc1 | 15 | 2 | 0 | -5 | · | ·
CN(C)[C@H]1CCN(c2ccc3c(c2)O[C@@H]2CCN(C2)S3(=O)=O)C1 | · | -2 | -4 | · | · | ·
c1cncc(-c2nc(-c3cccs3)cs2)c1 | -8 | -4 | -6 | 0 | · | ·
O=C(COC(=O)C1CC1)Nc1ccc(OC(F)F)cc1 | 1 | 15* | 6 | -1 | -2 | -5
CCCCCCCCCCCNC(=O)c1ccoc1C | -5 | 17* | 0 | -8 | 9 | 3
Cc1ccc(C2OC34CCCCCC3C(C#N)(C(=N)O4)C2(C#N)C#N)cc1 (stereo not given) | 13 | -7 | -2 | -4 | · | ·
CC1CCN(S(=O)(=O)c2ccc(C(=O)Nc3nnc(C4CC4)o3)cc2)CC1 | 23 | 21* | 2 | 2 | -3 | -4
CCNC(=O)OC[C@H]1O[C@H](C#Cc2ccc(C(C)(C)C)cc2)C=C[C@H]1OC(C)=O | · | -9 | -1 | · | · | ·
COCC(=O)NCc1ccc2c(c1)cc(C)n2C | 47* | 21* | 3 | 10 | 1 | 0
Cc1cc(O)ccc1N=Cc1c(C(F)(F)F)[nH][nH]c1=O | 29 | 77* | 4 | 52 | -5 | 0
COC(=O)[C@]12C[C@H](CC(=O)NCCCN3CCCC3=O)C(=O)N(Cc3ccc(Cl)cc3Cl)C1=C[C@H](C(C)C)O[C@@H]2C1CC1 | · | -3 | -3 | · | · | ·
NS(=O)(=O)c1ccc(N2CCN(C(=O)C3COc4ccccc4O3)CC2)nc1 (stereo not given) | -1 | 18* | 0 | 0 | 2 | -5
C=CC[C@H]1c2ccccc2[C@H]2N3N=Cc4ccccc4[C@H]3[C@H](CCCC)C(=O)N2N1C(=O)NCc1ccccc1 | · | -7 | 2 | · | · | ·
Cc1cc(Oc2cccnc2)ccc1NC(=O)Cc1c(C)[nH]c2ccccc12 | · | -5 | 2 | · | · | ·
Cc1cc2ccccc2cc1CN1CCCCC1 | -15 | 16* | 5 | -1 | -4 | -4
CCOC(=O)Cc1cc(-c2ccc(F)cc2)nc2ccc3ccccc3c12 | 12 | 16* | 11 | -3 | -1 | -6
